Active and inactive are the calls of the source. No cut-off for these calls is given here.
Columns and labels:
[1] = AUC (0 to 1.5 hrs) in C57BL/6J mouse liver at 30 mg/kg, po administered as single dose by LC/MS/MS analysis; assay type: ADME, organism-based; parameters: dose 30 mg/kg, time < 1.5 hr, route oral; settings: in vivo
[2] = Ratio of AUC (0 to 1.5 hrs) in C57BL/6J mouse liver to pancreas at 10 mg/kg, po administered as single dose by LC/MS/MS analysis; assay type: ADME, organism-based; settings: in vivo
[3] = Ratio of AUC (0 to 1.5 hrs) in C57BL/6J mouse liver to plasma at 30 mg/kg, po administered as single dose by LC/MS/MS analysis; assay type: ADME, organism-based; settings: liver and plasma, read-out: Ratio AUC
[4] = AUC (0 to 1.5 hrs) in C57BL/6J mouse plasma at 10 mg/kg, po administered as single dose by LC/MS/MS analysis; assay type: ADME, organism-based; parameters: time < 1.5 hr, dose 10 mg/kg, route oral
[5] = AUC (0 to 1.5 hrs) in C57BL/6J mouse pancreas at 30 mg/kg, po administered as single dose by LC/MS/MS analysis; assay type: ADME, organism-based; parameters: time < 1.5 hr, dose 30 mg/kg, route oral; settings: in vivo
[6] = AUC (0 to 1.5 hrs) in C57BL/6J mouse plasma at 5 mg/kg, po administered as single dose by LC/MS/MS analysis; assay type: ADME, organism-based; parameters: time < 1.5 hr, dose 5 mg/kg, route oral
[7] = AUC (0 to 1.5 hrs) in C57BL/6J mouse pancreas at 5 mg/kg, po administered as single dose by LC/MS/MS analysis; assay type: ADME, organism-based; parameters: dose 5 mg/kg, time < 1.5 hr, route oral; settings: in vivo
[8] = Ratio of AUC (0 to 1.5 hrs) in C57BL/6J mouse pancreas to plasma at 30 mg/kg, po administered as single dose by LC/MS/MS analysis; assay type: ADME, organism-based; settings: pancreas and plasma, read-out: Ratio AUC
[9] = Ratio of AUC (0 to 1.5 hrs) in C57BL/6J mouse liver to plasma in C57BL/6J mouse at 5 mg/kg, po administered as single dose by LC/MS/MS analysis; assay type: ADME, organism-based; settings: liver and plasma, read-out: Ratio AUC
[10] = Ratio of AUC (0 to 1.5 hrs) in C57BL/6J mouse liver to plasma at 10 mg/kg, po administered as single dose by LC/MS/MS analysis; assay type: ADME, organism-based; settings: liver and plasma, read-out: Ratio AUC
[11] = Ratio of AUC (0 to 1.5 hrs) in C57BL/6J mouse liver to pancreas at 30 mg/kg, po administered as single dose by LC/MS/MS analysis; assay type: ADME, organism-based; settings: in vivo
[12] = Ratio of AUC (0 to 1.5 hrs) in C57BL/6J mouse liver to pancreas at 5 mg/kg, po administered as single dose by LC/MS/MS analysis; assay type: ADME, organism-based; settings: in vivo
[13] = AUC (0 to 1.5 hrs) in C57BL/6J mouse plasma at 30 mg/kg, po administered as single dose by LC/MS/MS analysis; assay type: ADME, organism-based; parameters: dose 30 mg/kg, time < 1.5 hr, route oral
[14] = system: Mus musculus; assay: Antidiabetic activity in C57BL/6J mouse assessed as increase in insulin secretion at 30 mg/kg, po measured up to 60 mins by ELISA; assay type: functional, organism-based
In short: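 Male C57BL/6J mice (8 weeks) fasted 2 h, then dosed orally at time 0 (n = 8/group). Tail vein insulin measured at 0, 30 and 60 min by ultra-sensitive mouse insulin ELISA. Mean ± SEM, Dunnett's test.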

[15] = AUC (0 to 1.5 hrs) in C57BL/6J mouse liver at 5 mg/kg, po administered as single dose by LC/MS/MS analysis; assay type: ADME, organism-based; parameters: dose 5 mg/kg, time < 1.5 hr, route oral; settings: in vivo
[16] = AUC (0 to 1.5 hrs) in C57BL/6J mouse liver at 10 mg/kg, po administered as single dose by LC/MS/MS analysis; assay type: ADME, organism-based; parameters: time < 1.5 hr, dose 10 mg/kg, route oral; settings: in vivo
[17] = system: Mus musculus; assay: Antidiabetic activity in po dosed C57BL/6J mouse assessed as reduction in blood glucose level administered for 15 to 30 mins prior to glucose challenge measured up to 120 mins post dose by OGTT; assay type: functional, organism-based
In short: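 Fasted male C57BL/6J or ob/ob mice (8 weeks, n = 8/group) dosed orally in 0.5% methylcellulose 15 or 30 min before a 2 g/kg oral glucose load. Tail vein glucose measured by glucometer at −15 or −30, 0, 20, 40, 60, 90 and 120 min. Incremental glucose AUC0-120 min compared with vehicle. Mean ± SEM, Dunnett's test.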

[18] = Ratio of AUC (0 to 1.5 hrs) in C57BL/6J mouse pancreas to plasma at 5 mg/kg, po administered as single dose by LC/MS/MS analysis; assay type: ADME, organism-based; settings: pancreas and plasma, read-out: Ratio AUC
[19] = AUC (0 to 1.5 hrs) in C57BL/6J mouse pancreas at 10 mg/kg, po administered as single dose by LC/MS/MS analysis; assay type: ADME, organism-based; parameters: dose 10 mg/kg, time < 1.5 hr, route oral; settings: in vivo
[20] = Ratio of AUC (0 to 1.5 hrs) in C57BL/6J mouse pancreas to plasma at 10 mg/kg, po administered as single dose by LC/MS/MS analysis; assay type: ADME, organism-based; settings: pancreas and plasma, read-out: Ratio AUC
[21] = system: Mus musculus; assay: Toxicity in C57BL/6J mouse assessed as hypoglycemia at 30 mg/kg, po measured up to 300 mins by glucometric method; assay type: organism-based; settings: in vivo, 5 h

AUC [1]: 15700 ng·h/g
Ratio AUC [2]: 3.2
Kp [3]: 6.8
AUC(0-t) at 1.5 h [4]: 574 ng·h/mL
AUC [5]: 5030 ng·h/g
AUC(0-t) at 1.5 h [6]: 351 ng·h/mL
AUC [7]: 505 ng·h/g
Kp [8]: 2.2
Kp [9]: 4.2
Kp [10]: 5.6
Ratio AUC [11]: 3.1
Ratio AUC [12]: 2.9
AUC(0-t) at 1.5 h [13]: 2330 ng·h/mL
AUC [15]: 1470 ng·h/g
AUC [16]: 3230 ng·h/g
Kp [18]: 1.4
AUC [19]: 1020 ng·h/g
Kp [20]: 1.8
Structure (SMILES): CS(=O)(=O)c1ccc([C@@H](C[C@H]2CCC(=O)C2)C(=O)Nc2cnccn2)cc1Cl [PIRAGLIATIN]
Activity [14]: Active
Activity [17]: Dose-dependent effect
Activity [21]: Toxic

— ChEMBL document CHEMBL4270548, “Discovery of a potent glucokinase activator with a favorable liver and pancreas distribution pattern for the treatment of type 2 diabetes mellitus” (Eur J Med Chem, 2018)
